From PubChem BioAssay
Only some compounds are listed: those with a hit (about 3.1% of all), similar ones and a draw of the others.
PRMT1 inh: PRMT1 (human) inhibition, primary screen. recombinant PRMT1, activity-based probe fluorescence polarization. inhibition, % at 2.79 µM. actives 1.3% (n = 370,000). AID 652257;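 active means inhibition above about 21% made by adding two undisclosed values, limit read from the data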
UHRF1 MBD2 ctr: human UHRF1 methylated DNA binding inhibitors; Q96T88; UHRF1 binding to methylated oligo, TR-FRET; inhibition, % at 4.4 µM; actives 0.75% (n = 370,000); in the data active means inhibition above about 21%;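 further: UHRF1 SRA domain binding a hemimethylated CpG hairpin DNA probe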
Target sequence (Q96T88 whole entry, looked up, the tested form may be a part): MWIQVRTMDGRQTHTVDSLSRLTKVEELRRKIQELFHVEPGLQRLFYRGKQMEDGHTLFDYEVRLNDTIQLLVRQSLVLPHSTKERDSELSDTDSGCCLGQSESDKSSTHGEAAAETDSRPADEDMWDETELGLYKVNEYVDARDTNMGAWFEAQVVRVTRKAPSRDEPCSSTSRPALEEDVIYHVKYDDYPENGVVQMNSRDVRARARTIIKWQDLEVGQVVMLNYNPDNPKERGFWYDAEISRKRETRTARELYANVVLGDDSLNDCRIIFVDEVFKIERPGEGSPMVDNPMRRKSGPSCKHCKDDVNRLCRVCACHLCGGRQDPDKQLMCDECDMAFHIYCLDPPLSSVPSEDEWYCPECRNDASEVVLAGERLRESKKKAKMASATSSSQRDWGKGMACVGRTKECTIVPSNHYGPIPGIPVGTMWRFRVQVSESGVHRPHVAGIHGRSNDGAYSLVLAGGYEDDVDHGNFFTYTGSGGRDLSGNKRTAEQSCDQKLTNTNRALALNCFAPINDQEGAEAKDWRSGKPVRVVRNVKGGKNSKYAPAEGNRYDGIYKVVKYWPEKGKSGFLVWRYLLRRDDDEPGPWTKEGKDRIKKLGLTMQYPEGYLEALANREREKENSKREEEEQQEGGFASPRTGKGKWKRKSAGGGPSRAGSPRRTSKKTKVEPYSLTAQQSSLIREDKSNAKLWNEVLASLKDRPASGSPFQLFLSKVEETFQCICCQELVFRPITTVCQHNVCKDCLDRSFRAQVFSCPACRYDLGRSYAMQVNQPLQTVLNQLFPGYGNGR
MBD2 inh: MBD2-methylated oligo binding inhibition; TR-FRET, MBD2 binding to methylated oligonucleotide; inhibition, % at 4.4 µM; actives 0.31% (n = 370,000); in the data active means inhibition above about 13%
ABHD5-PLIN5 inh: inhibitors of human ABHD5-perilipin-5 interaction | Q00G26+Q8WTS1 | Split G. princeps luciferase complementation, luminescence, 4 h | inhibition, % at 4 µM | actives 0.78% (n = 360,000);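 active means inhibition above the mean inhibition across every tested compound plus 3 SD, cut at about 22% in these data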
LEDGF integ inh: blocks HIV-1 LEDGF/p75-dependent DNA integration. TR-FRET IN-LEDGF/p75 DNA integration, Eu/Cy5. actives 0.64% (n = 370,000). inhibition, % at 3.7 µM. AID 743269;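 active means inhibition above the screen-wide mean plus 3 SD, cut at about 13% in these data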;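 further: signal is the Cy5 over europium emission ratio at 671 and 618 nm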
RBBP9 inhibitor: inhibitors of human serine hydrolase RBBP9 | O75884 | recombinant RBBP9, FP-Rh probe fluorescence polarization | inhibition, % at 7.94 µM | actives 0.2% (n = 220,000);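 active means inhibition above the campaign mean of all tested compounds plus 3 SD, cut at about 14% in these data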
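System: RBBP9 protein / Buffer or medium: Tris/NaCl buffer pH 8.0 with 0.1% Pluronic / Probe or stimulus: Serine-hydrolase probe FP-Rh, 375 nM pre-mixing / Dosing: 7.94 µM single dose, 0.794% DMSO / Times: enzyme-compound preincubation 30 min, then probe labeling 45 min, 25 °C / Technique: fluorescence polarization (mP), excitation 525 nm, emission 598 nm / Replication: singlicate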
ABHD5 PLIN5 conf: confirmation of human ABHD5-PLIN5 interaction inhibitors; shares compounds with ABHD5-PLIN5 inh; biochemical ABHD5-PLIN5 interaction, luminescence; inhibition, % at 4 µM; actives 67% (n = 2,200); in the data active means inhibition above about 23%
HNF4 counter: HNF4 split-luciferase signal hit, counter-screen; HNF4 dimerization, luminescence, biochemical; shares compounds with ABHD5-PLIN5 inh; inhibition, % at 4 µM; actives 77% (n = 2,200); AID 651674;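 active means mean inhibition across replicate wells exceeding the computed hit threshold, cut at about 13% in these data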;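 further: light from luciferase halves that rejoin when HNF4 fusion proteins dimerize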
Each line names hits and unclear results; the compound was inactive in the other large screens (follow-up assays come after a bar, where shown).

CCOC(=O)C(=O)Nc1nccs1	none
O=C(C=Cc1ccccn1)c1ccccc1O	ABHD5-PLIN5 inh 67 (no result: RBBP9 inhibitor) | ABHD5 PLIN5 conf 99 | HNF4 counter 89
CCOC(=O)c1cc2c(=O)n3ccccc3nc2n(Cc2ccco2)c1=NC(=O)c1cccnc1	none
O=C(C=Cc1ccccc1Cl)c1ccccc1	ABHD5-PLIN5 inh 37 (no result: RBBP9 inhibitor) | ABHD5 PLIN5 conf 88 | HNF4 counter 71
COC(=O)c1ccc2nc(-c3cccc(Br)c3)c(Cc3cccc(F)c3)n2c1	none (no result: RBBP9 inhibitor)
COc1cc(/C=C/C(=O)c2cccc([N+](=O)[O-])c2)cc(OC)c1OC	ABHD5-PLIN5 inh 30 | ABHD5 PLIN5 conf 95 | HNF4 counter 92
C[C@H]1O[C@@H](n2c3ccc(Cl)cc3c3ccc4c5cc(Cl)ccc5[nH]c4c32)[C@H](O)[C@H](O)[C@H]1O	none (no result: ABHD5-PLIN5 inh, RBBP9 inhibitor)
CCOC(=O)C(=Cc1ccc(-n2cncn2)cc1)C(=O)OCC	ABHD5-PLIN5 inh 43 | ABHD5 PLIN5 conf 81 | HNF4 counter 94
C=CCOC(=O)N[C@@H](c1coc2ccccc2c1=O)[C@@H](C)/C=C/CC(=O)OC	none (no result: ABHD5-PLIN5 inh, RBBP9 inhibitor)
CC(C)OP(=O)(c1ccc(N(C)C)cc1)C(O)c1ccccc1F (configuration not stated)	none
O=C(Nc1ccc2c(c1)OCO2)OC1CCC12CCCCC2 (configuration not stated)	none (no result: ABHD5-PLIN5 inh, RBBP9 inhibitor)
O=C1CC(c2ccc(Cl)cc2)CC(=O)C1CS(=O)(=O)c1ccccc1 (configuration not stated)	ABHD5-PLIN5 inh 25 | ABHD5 PLIN5 conf 43 | HNF4 counter 83
O=C1C(Sc2ccccc2)=C[C@@]2(O)CC[C@@H](O)[C@]1(Sc1ccccc1)[C@H]2O	ABHD5-PLIN5 inh 26 (no result: RBBP9 inhibitor) | ABHD5 PLIN5 conf 33 | HNF4 counter 43
BrC(=C\c1ccccc1)/C=N/n1cnnc1	ABHD5-PLIN5 inh 38 | ABHD5 PLIN5 conf 42 | HNF4 counter 45
CCOC(=O)CCCNC(=O)OC1CC2CC1[C@H]1CCCCN1[C@H]2C (some centres not stated)	none (no result: ABHD5-PLIN5 inh, RBBP9 inhibitor)
CCOc1cc(CNCCO)cc(Br)c1OCc1ccccc1Cl	ABHD5-PLIN5 inh 28 | ABHD5 PLIN5 conf inactive | HNF4 counter inactive
Cc1oc(-c2ccccc2Cl)nc1CSCC(=O)NC1CC1	none
COC(=O)[C@H]1C[C@@]2(C#N)c3ccccc3N(C(=O)OC(C)(C)C)[C@H]2N1C(=O)OC(C)(C)C	none (no result: ABHD5-PLIN5 inh, RBBP9 inhibitor)
COc1ccccc1C=CC(=O)C=Cc1ccccc1OC	ABHD5-PLIN5 inh 32 (no result: RBBP9 inhibitor) | ABHD5 PLIN5 conf 72 | HNF4 counter 45
COc1ccc(C(=O)NNC(=O)CCC(=O)NNC(=O)c2ccc(OC)cc2)cc1	none (no result: RBBP9 inhibitor)
CCCOc1ccc(N2C(=O)CC(SC(=NCC)NCC)C2=O)cc1 (configuration not stated)	none
COc1ccc(Br)cc1C(=O)Nc1ccc(NC(=O)c2ccco2)cc1	none
O=C(CN1CCOCC1)Nc1nc2ccc(Cl)cc2s1	none (no result: RBBP9 inhibitor)
Cc1cccc(Cn2cc(/C=C/[N+](=O)[O-])c3ccccc32)c1	ABHD5-PLIN5 inh 25 | ABHD5 PLIN5 conf 91 | HNF4 counter 86
O=[N+]([O-])/C=C/c1cn(Cc2ccc(Cl)cc2)c2ccccc12	ABHD5-PLIN5 inh 45 | ABHD5 PLIN5 conf 98 | HNF4 counter 83
CCOC(=O)c1cc2c(=O)n3ccccc3nc2n(Cc2ccco2)c1=NC(=O)c1ccccc1OCC	ABHD5-PLIN5 inh 24 | ABHD5 PLIN5 conf inactive | HNF4 counter 45
COC(=O)[C@]12C[C@H](CC(=O)NCc3ccccc3)C(=O)N(Cc3cccc4ccccc34)C1=C[C@H](COCc1ccccc1)O[C@@H]2C	none (no result: ABHD5-PLIN5 inh, RBBP9 inhibitor)
COC(=O)c1ccc(Cn2cc(/C=C\[N+](=O)[O-])c3ccccc32)o1	ABHD5-PLIN5 inh 43 (no result: RBBP9 inhibitor) | ABHD5 PLIN5 conf 88 | HNF4 counter 46
CCCCNC(=O)/C=C/c1cccs1	none
CN1CCN(S(=O)(=O)c2ccc(NC(=O)COc3ccccc3)cc2)CC1	none
O=C(c1nnsc1S(=O)(=O)c1ccc(Cl)cc1)N1CCOCC1	ABHD5-PLIN5 inh 51 | ABHD5 PLIN5 conf 73 | HNF4 counter 71
COc1ccc(/C=C(/C(=O)c2cccs2)N2C=CC=CC2=C(C#N)C#N)cc1	ABHD5-PLIN5 inh 33 | ABHD5 PLIN5 conf 59 | HNF4 counter 81
Cc1cc(NS(=O)(=O)c2ccccc2)ccc1NS(=O)(=O)c1ccccc1	none (no result: RBBP9 inhibitor)
COC(=O)[C@]12C[C@H](CC(=O)NCc3ccc(C)o3)C(=O)N(Cc3cccc4ccccc34)C1=C[C@H](C(C)(C)C)O[C@@H]2C	none (no result: ABHD5-PLIN5 inh, RBBP9 inhibitor)
CC1CCN(S(=O)(=O)c2ccc(NC(=O)Cn3nnc(-c4ccccc4F)n3)cc2)CC1	ABHD5-PLIN5 inh 26 | ABHD5 PLIN5 conf 41 | HNF4 counter inactive
COc1cccc(CO[C@H]2C=C[C@@H](c3ccccc3)O[C@@H]2CO)c1	none (no result: ABHD5-PLIN5 inh, RBBP9 inhibitor)
O=C(Nc1ccc(Cl)cc1)/C(=C/c1cccc(O)c1)c1nc2ccccc2s1	ABHD5-PLIN5 inh 30 | ABHD5 PLIN5 conf 86 | HNF4 counter 61
COc1cc(/C=C/[N+](=O)[O-])ccc1OC(=O)c1cc2ccccc2oc1=O	ABHD5-PLIN5 inh 28 (no result: RBBP9 inhibitor) | ABHD5 PLIN5 conf 78 | HNF4 counter 97
COC(=O)[C@]12C[C@H](CC(=O)N3CCOCC3)C(=O)N(Cc3ccccc3)C1=C[C@H](C(C)(C)C)O[C@@H]2C	none (no result: ABHD5-PLIN5 inh, RBBP9 inhibitor)
CCCn1c(CC)nc([N+](=O)[O-])c1S(=O)(=O)c1ccccc1	ABHD5-PLIN5 inh 42 | ABHD5 PLIN5 conf 50 | HNF4 counter 54
CCSC1=NC(C)(C)C=C(/C=C/c2ccc(Cl)cc2Cl)N1	ABHD5-PLIN5 inh 26 | ABHD5 PLIN5 conf 32 | HNF4 counter 33
O=C(C=Cc1ccccn1)c1ccccc1	ABHD5-PLIN5 inh 79 (no result: RBBP9 inhibitor) | ABHD5 PLIN5 conf 93 | HNF4 counter 103
CCOc1cc(CNCCCN2CCOCC2)cc(Br)c1OCc1ccccc1Cl	ABHD5-PLIN5 inh 30 | ABHD5 PLIN5 conf inactive | HNF4 counter 17
COc1ccc(NCc2nc3ccccc3n2CCOc2ccc(C)cc2)cc1	ABHD5-PLIN5 inh 25 | ABHD5 PLIN5 conf inactive | HNF4 counter inactive
COC(=O)[C@]12C[C@H](CC(=O)NCc3cccc4ccccc34)C(=O)N(Cc3ccc(Cl)cc3Cl)C1=C[C@H](C(C)C)O[C@@H]2C1CC1	none (no result: ABHD5-PLIN5 inh, RBBP9 inhibitor)
Cn1cnc([N+](=O)[O-])c1S(=O)(=O)c1cccc(Cl)c1	ABHD5-PLIN5 inh 61 | ABHD5 PLIN5 conf 64 | HNF4 counter 94
O=C(NC(Cc1ccccc1)C(=O)O)/C(=C/c1ccco1)NC(=O)c1cccc([N+](=O)[O-])c1 (configuration not stated)	none
Cc1ccc(S(=O)(=O)N2C[C@H]3n4c(=O)ccc(=O)n4C[C@H](OC(=O)NCC4CCCCC4)[C@@]3(O)C2)cc1	ABHD5-PLIN5 inh 26 (no result: RBBP9 inhibitor) | ABHD5 PLIN5 conf 63 | HNF4 counter 45
